The source made the active and inactive calls. The calls are words filed in the database; no cut-off is given here.
What was measured:
Format in all cases: cell-based
[1] = molecular target: Tyrosine-protein kinase SYK (Rattus norvegicus) (UniProt Q64725); experiment: Inhibition of spleen tyrosine kinase in rat RBL-2H3 cells assessed as inhibition of IgE-induced degranulation at 10 to 100 uM after 1 hr by beta-hexosaminidase release assay
How it was run: (§1)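 RBL-2H3 cells (2 × 10^4/well) cultured 1 h, then sensitized with anti-DNP IgE 0.45 µg/ml for 24 h. Cells were washed in Siraganian buffer A (PIPES, pH 7.2) and equilibrated in buffer B at 37 °C for 10 min. Compound was added at 37 °C for 30 min, then DNP-BSA 10 µg/ml for 10 min. Supernatant β-hexosaminidase was read with p-nitrophenyl-N-acetyl-β-D-glucosaminide at A405, corrected for direct enzyme inhibition.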

[2] = molecular target: Tyrosine-protein kinase SYK (Rattus norvegicus) (UniProt Q64725); experiment: Inhibition of spleen tyrosine kinase in rat RBL-2H3 cells assessed as inhibition of IgE-induced upregulation of PI3K/Akt level at 50 uM after 30 mins by Western blotting
How it was run: (§2)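 IgE-sensitized RBL-2H3 cells were pretreated 30 min with 50 µM compound and stimulated with DNP-BSA. Lysates were run on SDS-PAGE and transferred to PVDF. Membranes were blocked 1 h in 5% nonfat milk, probed with primary antibody overnight at 4 °C, then HRP secondary antibody 1 h at room temperature. ECL chemiluminescence detection; three independent experiments.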

[3] = molecular target: Tyrosine-protein kinase SYK (Rattus norvegicus) (UniProt Q64725); experiment: Inhibition of spleen tyrosine kinase in rat RBL-2H3 cells assessed as inhibition of IgE-induced upregulation of JNK level at 50 uM after 30 mins by Western blotting; how it was run: as §2
[4] = molecular target: Tyrosine-protein kinase SYK (Rattus norvegicus) (UniProt Q64725); experiment: Inhibition of spleen tyrosine kinase in rat RBL-2H3 cells assessed as inhibition of IgE-induced increase of ROS level at 50 uM after 30 mins by FLIPR assay
How it was run: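 Sensitized RBL-2H3 cells (5 × 10^4/well) took up 10 µM CM-H2DCFDA for 30 min at 37 °C and were washed twice. Cells were exposed to 50 µM compound for 30 min, then challenged with DNP-BSA 10 µg/ml. DCF fluorescence (ex 490/em 530 nm) was read on a fluorometric imaging plate reader. DPI 200 nM served as control. Means ± SEM, n = 10.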

[5] = molecular target: Tyrosine-protein kinase SYK (Rattus norvegicus) (UniProt Q64725); experiment: Inhibition of spleen tyrosine kinase in rat RBL-2H3 cells assessed as inhibition of IgE-induced upregulation of cPLA2 level at 50 uM after 30 mins by Western blotting; how it was run: as §2
[6] = molecular target: Tyrosine-protein kinase SYK (Rattus norvegicus) (UniProt Q64725); experiment: Inhibition of spleen tyrosine kinase in rat RBL-2H3 cells assessed as inhibition of IgE-induced degranulation after 1 hr by beta-hexosaminidase release assay; how it was run: as §1
[7] = molecular target: Tyrosine-protein kinase SYK (Rattus norvegicus) (UniProt Q64725); experiment: Inhibition of spleen tyrosine kinase in rat RBL-2H3 cells assessed as inhibition of IgE-induced upregulation of phospholipase Cgamma1 level at 50 uM after 30 mins by Western blotting; how it was run: as §2
[8] = molecular target: Tyrosine-protein kinase SYK (Rattus norvegicus) (UniProt Q64725); experiment: Inhibition of spleen tyrosine kinase in rat RBL-2H3 cells assessed as inhibition of IgE-induced upregulation of p38 level at 50 uM after 30 mins by Western blotting; how it was run: as §2
[9] = molecular target: Tyrosine-protein kinase SYK (Rattus norvegicus) (UniProt Q64725); experiment: Inhibition of spleen tyrosine kinase in rat RBL-2H3 cells assessed as inhibition of IgE-induced upregulation of Lyn level at 50 uM after 30 mins by Western blotting; how it was run: as §2
[10] = molecular target: Tyrosine-protein kinase SYK (Rattus norvegicus) (UniProt Q64725); experiment: Inhibition of spleen tyrosine kinase in rat RBL-2H3 cells assessed as inhibition of IgE-induced upregulation of ERK1/2 level at 50 uM after 30 mins by Western blotting; how it was run: as §2
[11] = molecular target: Tyrosine-protein kinase SYK (Rattus norvegicus) (UniProt Q64725); experiment: Inhibition of spleen tyrosine kinase in rat RBL-2H3 cells assessed as inhibition of IgE-induced upregulation of phospholipase 2 level at 50 uM after 30 mins by Western blotting; how it was run: as §2
[12] = molecular target: Tyrosine-protein kinase SYK (Rattus norvegicus) (UniProt Q64725); experiment: Inhibition of spleen tyrosine kinase in rat RBL-2H3 cells assessed as inhibition of IgE-induced increase of intracellular calcium level at 50 uM after 30 mins by FLIPR assay
How it was run: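 IgE-sensitized RBL-2H3 cells (5 × 10^4/well; anti-DNP IgE 0.45 µg/ml, 24 h) were loaded with Fluo-3AM for 1 h. Cells were washed and held 30 min in loading buffer containing 50 µM compound, then stimulated with DNP-BSA 10 µg/ml. Fluorescence (ex 490/em 530 nm) was recorded on a fluorometric imaging plate reader. Means ± SEM, n = 12.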

Tyrosine-protein kinase SYK (Rattus norvegicus), sequence (Q64725 whole entry, looked up): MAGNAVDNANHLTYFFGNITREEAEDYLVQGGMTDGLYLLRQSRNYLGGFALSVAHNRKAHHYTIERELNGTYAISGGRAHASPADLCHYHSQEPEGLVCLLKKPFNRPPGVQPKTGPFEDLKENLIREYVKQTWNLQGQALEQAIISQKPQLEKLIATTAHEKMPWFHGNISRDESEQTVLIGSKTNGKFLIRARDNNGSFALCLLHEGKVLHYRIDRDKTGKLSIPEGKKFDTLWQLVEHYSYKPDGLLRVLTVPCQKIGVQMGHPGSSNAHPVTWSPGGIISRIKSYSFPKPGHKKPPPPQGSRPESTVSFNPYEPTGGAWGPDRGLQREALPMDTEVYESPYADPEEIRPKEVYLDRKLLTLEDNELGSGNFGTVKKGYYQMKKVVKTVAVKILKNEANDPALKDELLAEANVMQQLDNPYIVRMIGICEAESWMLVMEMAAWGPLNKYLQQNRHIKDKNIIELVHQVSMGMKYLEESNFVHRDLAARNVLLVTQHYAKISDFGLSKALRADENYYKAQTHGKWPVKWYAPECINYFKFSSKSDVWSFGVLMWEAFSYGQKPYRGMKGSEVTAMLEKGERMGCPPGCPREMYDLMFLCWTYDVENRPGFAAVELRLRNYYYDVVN

| inhibition [1] | inhibition [2] | inhibition [3] | inhibition [4] | inhibition [5] | inhibition [6] | inhibition [7] | inhibition [8] | inhibition [9] | inhibition [10] | inhibition [11] | inhibition [12] | SMILES |
| --- | --- | --- | --- | --- | --- | --- | --- | --- | --- | --- | --- | --- |
| Active | – | – | – | – | – | – | – | – | – | – | – | O=C(/C=C/c1ccccc1)O[C@@H]1O[C@H](CO)[C@@H](O)[C@H](O)[C@H]1O |
| – | Active | Active | Active | Active | Dose-dependent effect | Active | Active | inactive | Active | Active | Active | COC(=O)/C=C/c1ccc(O[C@@H]2O[C@H](CO)[C@@H](O)[C@H](O)[C@H]2O)cc1 |
| inactive | – | – | – | – | – | – | – | – | – | – | – | O=C(O)/C=C/c1ccc(O)cc1 |
| – | – | – | Active | – | Dose-dependent effect | Active | – | inactive | – | Active | Active | O=C(O)/C=C/c1ccccc1 |

— ChEMBL document CHEMBL1212882, “Phenolic constituents isolated from Fragaria ananassa Duch. inhibit antigen-stimulated degranulation through direct inhibition of spleen tyrosine kinase activation” (Bioorg Med Chem, 2010)
